Tested on: MS2 coat protein
Test: apparent Kd, MS2 coat protein; higher = weaker binding; RNA-MaP array; FMN 200 µM where present
Procedure, shortened: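 The apparent Kd comes from binding curves fitted cluster by cluster, filtered, and summarised as a median. Those curves followed SNAP-549-labelled MS2 coat protein from 0.7 or 1.5 nM, doubling to 3 µM, on Illumina sequencing-chip clusters where stalled E. coli RNA polymerase had transcribed the designs, without and then with constant ligand. The buffer was 100 mM Tris-HCl pH 7.5, 80 mM KCl, 4 mM MgCl2, BSA, DTT, yeast tRNA and Tween-20, and green signal was normalised to red-channel RNA signal and control-cluster median Fmax.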

[1] = designed as: OFF switch for flavin mononucleotide, no ligand
[2] = ligand present: flavin mononucleotide, designed as: OFF switch for flavin mononucleotide
[3] = designed as: ON switch for flavin mononucleotide, no ligand
[4] = ligand present: flavin mononucleotide, designed as: ON switch for flavin mononucleotide

Row | Sequence | apparent Kd [1] [nM] | apparent Kd [2] [nM] | apparent Kd [3] [nM] | apparent Kd [4] [nM]
1 | UGUCGGAGCAGAGGAUAUACAUGAGGAUCACCCAUGUAAAUGGAAGAAGACUGGAAACAGUCAAUGUAGAAGGCUGCUCCGACA | 125 | 694 |  | 
2 | UGUCGGAGCAGAGGAUAUAUACAUGAGGAUCACCCAUGUAAAGAUCAAAGCUGGAAACAGCAAGUAUAGAAGGCUGCUCCGACA | 120 | 295 |  | 
3 | UGUCGGAGCAGAGGAUAUAUACAUGAGGAUCACCCAUGUAAAUGAAUGAGCUGGAAACAGCAUGUAUAGAAGGCUGCUCCGACA | 118 | 298 |  | 
4 | UGUCGGAGCAGAGGAUAUUACAUGAGGAUCACCCAUGUAUGAACCAAAAGCUGGAAACAGCAAUGUAAGAAGGCUGCUCCGACA | 11.8 | 123 |  | 
5 | UGUCGGAGCAGAGGAUAUUACAUGAGGAUCACCCAUGUAUGAACCAAUAACUGGAAACAGCAAUGUAAGAAGGCUGCUCCGACA | 7.6 | 42.5 |  | 
6 | UGUCGGAGCAGAGGAUAUUACAUGAGGAUCACCCAUGUAUGAACCAAUAGCUGGAAACACCAAUGUAAGAAGGCUGCUCCGACA | 19.8 | 146 |  | 
7 | UGUCGGAGCAGAGGAUAUUACAUGAGGAUCACCCAUGUAUGAACCAAUAGCUGGAAACAGCAAGGUAAGAAGGCUGCUCCGACA | 5.24 | 9.98 |  | 
8 | UGUCGGAGCAGAGGAUAUUACAUGAGGAUCACCCAUGUAUGAACCAAUAGCUGGAAACAGCAAUCUAAGAAGGCUGCUCCGACA | 4.47 | 4.34 |  | 
9 | UGUCGGAGCAGAGGAUAUUACAUGAGGAUCACCCAUGUAUGAACCAAUAGCUGGAAACAGCAAUGUAAGAAGGCUGCUCCGACG | 12.9 | 157 |  | 
10 | UGUCGGAGCAGAGGAUAUUACAUGAGGAUCACCCAUGUAUGAACCAAUAGCUGGAAACAGCAAUGUCAGAAGGCUGCUCCGACA | 5 | 5.06 |  | 
11 | UGUCGGAGCAGAGGAUAUUACAUGAGGAUCACCCAUGUAUGAACCAAUAGCUGGAAACAGCAAUUUAAGAAGGCUGCUCCGACA | 5.28 | 4.96 |  | 
12 | UGUCGGAGCAGAGGAUAUUACAUGAGGAUCACCCAUGUAUGAACCAAUAGCUGGAAACGGCAAUGUAAGAAGGCUGCUCCGACA | 13.1 | 171 |  | 
13 | UGUCGGAGCAGAGGAUAUUACAUGAGGAUCACCCAUGUAUGAACCAAUAGCUGGAACCAGCAAUGUAAGAAGGCUGCUCCGACA | 14.2 | 160 |  | 
14 | UGUCGGAGCAGAGGAUAUUACAUGAGGAUCACCCAUGUAUGAACCAAUAGCUGGAAGCAGCAAUGUAAGAAGGCUGCUCCGACA | 12.2 | 137 |  | 
15 | UGUCGGAGCAGAGGAUAUUACAUGAGGAUCACCCAUGUAUUAAAUGGAAGCUGGAAACAGCAAUGUAAGAAGGCUGCUCCGACA | 59.2 | 311 |  | 
16 | UGUCGUAGCAGAGGAUAUUACAUGAGGAUCACCCAUGUAUGAACCAAUAGCUGGAAACAGCAAUGUAAGAAGGCUGCUCCGACA | 13.2 | 158 |  | 
17 | UGUCUAUUUGAAGGAUAUCUAAGCAUAAACCGUAGAGAAGGUCAAUUAUACAUGAGGAUCACCCAUGUUGAGAUUGAUGGGUUU | 16.9 | 17.8 |  | 
18 | UGUGCACUAGGAUAUGCGUAAGCUGAUACGUCAGCAGGUCUACAUGAGGAUCACCCAUGUAGAAGGAGUGUACU | 17.1 | 16.9 |  | 
19 | UGUGCGUAUGUGAGGAUAUGCUGGUCCUUGGCUCGGCAGAAGGCACAUGAGGAUCACCCAUGUGGUGUCGUACC | 38.6 | 189 |  | 
20 | UGUGCGUUGAUCUUCGAUCGGUGUACAUGAGGAUCACCCAUGUAGGAUAUUCUAAGACGCAGAUAGGAGAAGGACAUUGGUUUU | 22.9 | 64.1 |  | 
21 | UGUGCUGAAGGAUAUGCGUAAUGGCCGUGAGGCCUAGAUCUACAUGAGGAUCACCCAUGUAGAAGGUCAGUACU | 17.4 | 18.9 |  | 
22 | UGUGGGAGUCAGAAGGAGUAUUCUACAUGAGGAUCACCCAUGUCUGGUGCUAGGAUAUGGGUCUGGGCGGACUAAGGUCUCGUA |  |  | 444 | 243
23 | UGUGUUAUCGGAGGAUAUCGAUAUCAAACAUGAGGAUCACCCAUGUUGAGGAUCACCCAUGUCCACGAGAAGGCCGGCGUACUC |  |  | 23.8 | 24.1
24 | UGUUAGUAGACAGGAUAUUGAAUGUUAAGUAUUAACAUGAGGAUCACCCAUGUAUUUGAUUGGUACAAGAAGGGUCAUGUUUGU |  |  | 265 | 606
25 | UGUUAUUAGACAGGAUAUUGAAUGUUAAGUAUUAACAUGAGGAUCACCCAUGUAUUUGAUUGGUACAAGAAGGGUCAUGUUCCU |  |  | 431 | 649
26 | UGUUCAUCAUCAGGAUAUUAACGUGGGCUACUUUAAGAAGGGAUAGUGGGAGAGGAUGUGAAACAUGAGGAUCACCCAUGUUGU |  |  | 13.4 | 10.3
27 | UGUUGUAUUACAGGAUAUCUAGUAUUUUUAAUUAGAGAAGGGUAUUCACAUGAGGAUCACCCAUGUAUAUACGAGGAAGUUGUG |  |  | 43.3 | 43.1

Row | Sequence | apparent Kd [1] [nM] | apparent Kd [2] [nM] | apparent Kd [3] [nM] | apparent Kd [4] [nM]
28 | UGUUGUAUUACAGGAUAUCUAGUAUUUUUAUUUAGAGAAGGGUAUUCACAUGAGGAUCACCCAUGUAUAUACGAGGAAGUUGUG |  |  | 34.3 | 38.8
29 | UGUUGUAUUACAGGAUAUCUAUUAUUAUUAUUUAGAGAAGGGUAUUCACAUGAGGAUCACCCAUGUAUAUACGAGGAAGUUGUG |  |  | 43.7 | 45.5
30 | UGUUGUAUUACAGGAUAUCUAUUAUUUUUAAUUAGAGAAGGGUAUUCACAUGAGGAUCACCCAUGUAUAUACGAGGAAGUUGUG |  |  | 35.2 | 35.8
31 | UGUUGUAUUACAGGAUAUCUAUUAUUUUUUUUUAGAGAAGGGUAUUCACAUGAGGAUCACCCAUGUAUAUACGAGGAAGUUGUG |  |  | 59.8 | 62
32 | UGUUGUUCAGGAUAUGGUGUGUUAUACAUGAGGAUCACCCAUGUGGGUCCUGGUUUGGCGUCAGAAGGGAAUGUUG | 539 | 396 |  | 
33 | UGUUUCUUGUAAGGAUAUACUAGCGAUAAGCUAGUAGAAGGUACUGUCUUUUGUAUCUCAUAUUUACAUGAGGAUCACCCAUGU |  |  | 9.41 | 8.07
34 | UGUUUUUUGGGAGGAUAUGUAAAUUUAAACAUGAGGAUCACCCAUGUGGAUCACCCAUGUAGAUAAUAGAAGGCCCUUUUUUUU | 55.3 | 36.5 |  | 
35 | UUAAAUCAUGUAGGAUAUGCAUGGCGAAGCUACGCAGAAGGACAUGAGGAUCACCCAUGUUAUAGCUUCCAAGUUAGGAGGCAA | 85.7 | 191 |  | 
36 | UUAACUCAUGUAGGAUAUGCAUGGCGAAGCUACGCAGAAGGACAUGAGGAUCACCCAUGUUCUAGCGUCUGGAAACAGAUGCAA | 67.9 | 359 |  | 
37 | UUAAUAAUACAAGGAUAUCUAUUGUUCUUAAGACAUACAUGAGGAUCACCCAUGUUAAUAUAUAUAGAGAAGGUGUAUUUUCAG |  |  | 27.2 | 20
38 | UUAAUAGUAGGAUAUACAUGAGGAUCACCCAUGUAGCAACUACAUUAAGGAACCUGAUGUAGAAGGACUCCCAG | 13.3 | 15.2 |  | 
39 | UUAAUGAUGUAAGGAUAUACAUGAGGAUUUCUCGUAGAAGGUACAAGACAUGAGGAUCACCCAUGUGUCGCUCCGUAGAGCGUA |  |  | 288 | 302
40 | UUAAUGUGAGGAUAUCAGGUGUGAUAGAGUAAUGGUAAAUCUGAGAAGGCACAUGAGGAUCACCCAUGUUCUUC | 23 | 33.8 |  | 
41 | UUAAUUAAUUAAUUAUACAUGAGGAUCACCCAUGUAAGUGAUCAGGAUAUCAGCUCGAUUAGAGCUGAGAAGGGAUCCAUGUAA |  |  | 109 | 81.3
42 | UUAAUUAAUUAAUUGCAGUUACAUGAGGAUCACCCAUGUAUAUAGGAUAUCGUCAGGAAUACUGACGAGAAGGAUAUACUCUGC | 21.6 | 26.7 |  | 
43 | UUAAUUAAUUAAUUGCAGUUUACAUGAGGAUCACCCAUGUAUAAGGAUAUGCAGUGGAAUACACUGCAGAAGGUAUACAUCUGC | 19.5 | 35.2 |  | 
44 | UUAAUUAUGUAAGGAUAUACAUGAGGAUUUCUCGUAGAAGGUACAUUACAUGAGGAUCACCCAUGUGGGUGUCCGUAGACGCCA |  |  | 632 | 614
45 | UUACAGCAAGGAUAUACAUGAGGAUCACCCAUGUAUGCGUGUUCGAGAGAGGCCUACGGUAGAAGGUGCAUGUU | 24.1 | 22.4 |  | 
46 | UUACUAUUGGAGAAGGGUCGAUCAUAUAGAAUGACAGGAUAUCCAACAUGAGGAUCACCCAUGUUUCACCCAUAUGAGGAUCAC | 102 | 31 |  | 
47 | UUACUCAUGUAAGGAUAUGCAGCCGAUACGGCUGCAGAAGGUACUAAAAUACAUGAGGAUCACCCAUGUCUUUUUAAUUUAGAC |  |  | 140 | 73.7
48 | UUACUCAUGUAAGGAUAUGCAGCCGUGUCGGCUGCAGAAGGUACUAUAAUACAUGAGGAUCACCCAUGUCUAUAAAAUAAAGAC |  |  | 48 | 26.8
49 | UUACUCAUGUAAGGAUAUGCAGCCGUUUCGGCUGCAGAAGGUACUAUAAUACAUGAGGAUCACCCAUGUCUAUAAAAUAAAGGC |  |  | 48.9 | 50.2
50 | UUACUCAUGUAAGGAUAUGCAGCCGUUUCGGUUGCAGAAGGUACUAUAAUACAUGAGGAUCACCCAUGUCUUUUUAAUUUUUAC |  |  | 67.9 | 31.2
51 | UUAGAAAGGUUAGGAUAUUAAUUAUUGUAUAGUAUGAUCUACAUGAGGAUCACCCAUGUUAAAUAUAAGAAGGAACGUUAGAUU | 57.1 | 54.8 |  | 
52 | UUAGAUAGGUCAGGAUAUCGAUUAUUGUAUAGUAUGAUUUACAUGAGGAUCACCCAUGUUAAAUACGAGAAGGGACGUUAGAUU | 26.5 | 19 |  | 
53 | UUAGAUUAUUGAGGAUAUGGUUAUUUUUAUUAACCAGAAGGCAAACUCAACAUGAGGAUCACCCAUGUAUAAAGGGUAUUAGUU | 84.9 | 82.7 |  | 
54 | UUAGCAACAUGAGGAUCACCCAUGUAGGAUAUCGCUAUUGUAAUCAUGAAACAUGAUUACAAUAGCGAGAAGGACAUAUGCUGG | 22.4 | 19.5 |  | 

— the EternaBench riboswitch data
